The values below come from ChEMBL document CHEMBL4033795, “Design, Synthesis, and Structure-Activity Relationship Study of 2-Oxo-3,4-dihydropyrimido[4,5- d]pyrimidines as New Colony Stimulating Factor 1 Receptor (CSF1R) Kinase Inhibitors” (J Med Chem, 2018).

A value given as a limit tells only on which side of the number the result lay.

The subject of data set [1] is RAW264.7. As to the kind of experiment: Inhibition of protumorigenic potential of mouse RAW264.7 cells assessed as abrogation of human LNCAP cell growth enhancement of macrophages at 0.08 uM co-cultured for 48 hrs by CCK8 assay relative to control. It is filed as functional. The settings on record: RAW264.7, 48 h. An outline of the steps:
(§1)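 LNCaP cells, (2−4) × 10^5, were seeded in the lower transwell chamber. After 2 h, (1−2) × 10^6 RAW264.7 cells were added in a 0.4 μm insert. Compound at 0.016–2.0 μM was added to the top chamber and cells were cocultured 48 h at 37 °C. LNCaP cells were then imaged and counted by CCK8. Run three times, each in triplicate.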

Data set [2] concerns the target T1, Macrophage colony-stimulating factor 1 receptor (Mus musculus) (UniProt P09581).
T1 sequence (whole entry): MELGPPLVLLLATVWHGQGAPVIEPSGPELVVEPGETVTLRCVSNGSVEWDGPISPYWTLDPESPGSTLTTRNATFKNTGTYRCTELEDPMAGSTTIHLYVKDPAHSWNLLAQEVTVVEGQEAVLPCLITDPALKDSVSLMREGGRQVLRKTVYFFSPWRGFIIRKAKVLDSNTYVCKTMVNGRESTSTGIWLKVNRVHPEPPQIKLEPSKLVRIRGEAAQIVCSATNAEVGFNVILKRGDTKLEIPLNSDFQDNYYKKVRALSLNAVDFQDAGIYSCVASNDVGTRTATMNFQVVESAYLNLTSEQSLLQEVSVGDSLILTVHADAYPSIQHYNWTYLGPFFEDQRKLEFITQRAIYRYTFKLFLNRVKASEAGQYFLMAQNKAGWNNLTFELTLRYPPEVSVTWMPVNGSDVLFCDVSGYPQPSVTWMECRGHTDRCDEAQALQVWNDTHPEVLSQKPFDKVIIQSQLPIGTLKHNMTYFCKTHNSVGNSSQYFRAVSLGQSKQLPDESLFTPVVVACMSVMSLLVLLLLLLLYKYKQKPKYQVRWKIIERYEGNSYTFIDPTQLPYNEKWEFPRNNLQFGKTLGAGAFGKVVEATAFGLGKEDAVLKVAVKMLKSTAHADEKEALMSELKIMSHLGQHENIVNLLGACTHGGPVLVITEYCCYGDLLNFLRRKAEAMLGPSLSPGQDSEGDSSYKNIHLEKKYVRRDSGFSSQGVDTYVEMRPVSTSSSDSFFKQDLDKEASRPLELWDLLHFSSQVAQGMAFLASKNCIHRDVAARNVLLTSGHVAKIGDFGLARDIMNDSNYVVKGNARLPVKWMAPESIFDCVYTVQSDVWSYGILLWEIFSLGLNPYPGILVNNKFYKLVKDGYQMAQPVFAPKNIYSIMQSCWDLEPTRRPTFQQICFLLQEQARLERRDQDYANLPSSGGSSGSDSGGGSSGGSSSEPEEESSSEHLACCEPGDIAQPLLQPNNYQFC
As to the kind of experiment: Inhibition of CSF1R phosphorylation in mouse RAW264.7 cells preincubated for 6 hrs followed by CSF1 stimulation for 20 mins by Western blot analysis. The format is cell-based. Put shortly: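 RAW264.7 cells were seeded, incubated overnight and treated 6 h with graded compound concentrations, then stimulated 20 min with CSF-1 (50 ng/mL). Lysates were run on 8−12% SDS-PAGE and immunoblotted for p-CSF1R (Tyr723), CSF1R, p-AKT, AKT and GAPDH. Bands were quantified and normalized to GAPDH. Mean ± SEM of at least three experiments.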
On the technique in general: Immunoblotting shows a protein as a band on a membrane.

In data set [3] the target is Fibroblast growth factor receptor 2 (Homo sapiens, UniProt P21802). Put plainly: Inhibition of cytoplasmic recombinant human His-tagged FGFR2 (403 to 822 residues) expressed in baculovirus using tyr4 peptide as substrate after 1 hr by FRET-based Z'-Lyte assay.
Chain of Fibroblast growth factor receptor 2 (P21802 whole entry, the tested form may be a part): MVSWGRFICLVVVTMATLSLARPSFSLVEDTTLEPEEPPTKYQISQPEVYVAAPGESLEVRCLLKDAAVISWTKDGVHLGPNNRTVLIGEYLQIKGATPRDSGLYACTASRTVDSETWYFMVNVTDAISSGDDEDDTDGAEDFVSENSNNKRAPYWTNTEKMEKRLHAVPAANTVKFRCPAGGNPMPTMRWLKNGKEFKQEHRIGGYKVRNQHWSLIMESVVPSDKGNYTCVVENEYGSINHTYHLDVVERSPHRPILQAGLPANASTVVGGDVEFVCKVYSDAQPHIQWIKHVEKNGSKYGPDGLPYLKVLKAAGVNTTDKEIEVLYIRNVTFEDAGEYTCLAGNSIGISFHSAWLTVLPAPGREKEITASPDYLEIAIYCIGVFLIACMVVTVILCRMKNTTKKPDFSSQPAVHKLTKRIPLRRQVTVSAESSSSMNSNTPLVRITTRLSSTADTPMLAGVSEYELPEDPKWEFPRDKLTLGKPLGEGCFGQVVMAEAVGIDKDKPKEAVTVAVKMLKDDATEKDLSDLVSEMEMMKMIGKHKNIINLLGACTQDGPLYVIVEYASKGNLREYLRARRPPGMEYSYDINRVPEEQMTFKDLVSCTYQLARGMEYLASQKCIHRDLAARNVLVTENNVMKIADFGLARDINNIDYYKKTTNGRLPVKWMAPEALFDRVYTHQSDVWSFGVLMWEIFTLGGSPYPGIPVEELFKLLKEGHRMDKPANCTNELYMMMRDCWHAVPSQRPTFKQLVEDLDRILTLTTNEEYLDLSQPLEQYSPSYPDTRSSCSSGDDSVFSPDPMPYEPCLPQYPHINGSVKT
Data set [4] addresses Mast/stem cell growth factor receptor Kit (Homo sapiens, UniProt P10721). As to the kind of experiment: Inhibition of recombinant cytoplasmic human His-tagged KIT expressed in baculovirus using […] peptide as substrate after 1 hr by FRET-based Z'-Lyte assay.
Data set [5] concerns the target Proto-oncogene tyrosine-protein kinase receptor Ret (Homo sapiens) (UniProt P07949). As to the kind of experiment: Inhibition of human RET (E713 to D1014 residues) expressed in bacterial expression system at 100 nM by KINOMEscan assay relative to control.
Data set [6] has as its system RAW264.7. Put plainly: Antimigratory activity against mouse RAW264.7 cells assessed as inhibition of human LNCaP-MDV-CM mediated macrophage migration at 1.25 uM after 24 hrs by crystal violet staining based transwell assay relative to control. The format is functional. The settings on record: RAW264.7, 24 h. Put shortly:
(§2)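 RAW264.7 cells, (2−4) × 10^5, were placed serum-free in the upper insert of a transwell. The lower chamber held conditioned medium from LNCaP cells grown 48 h in 10% FBS RPMI 1640 with 10 μM MDV3100 or DMSO. Compound at 0.625–5.0 μM was added to the top chamber for 24 h at 37 °C. Migrated cells were fixed in methanol, stained with 0.25% crystal violet and counted in six random fields at 200×. Three independent experiments.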

The subject of data set [7] is RAW264.7. As to the kind of experiment: Antimigratory activity against mouse RAW264.7 cells assessed as inhibition of human LNCaP-MDV-CM mediated macrophage migration at 0.625 uM after 24 hrs by crystal violet staining based transwell assay relative to control. The settings on record: RAW264.7, 24 h. The format is functional. An outline of the steps: as §2
Data set [8] has as its target Ephrin type-A receptor 1 (Homo sapiens) (UniProt P21709). As to the kind of experiment: Inhibition of recombinant human EPHA1 (V588 to I913 residues) expressed in bacterial expression system at 100 nM by KINOMEscan assay relative to control.
The test system of data set [9] is RAW264.7. Put plainly: Inhibition of protumorigenic potential of mouse RAW264.7 cells assessed as abrogation of human LNCAP cell growth enhancement of macrophages at 2 uM co-cultured for 48 hrs by CCK8 assay relative to control. The format is functional. The following applies: RAW264.7, 48 h. An outline of the steps:
as §1
In general terms: Tetrazolium assays rely on reduction of a dye to a coloured formazan, in cell work by metabolically active cells.

The target in data set [10] is Platelet-derived growth factor receptor beta (Homo sapiens, UniProt P09619). Put plainly: Inhibition of recombinant human PDGFRbeta expressed in baculovirus using poly (4:1 Glu, Tyr) peptide as substrate after 1 hr by ADP-Glo assay. For orientation: ADP-Glo first removes unused ATP, then detects ADP through luciferase.
Chain of Platelet-derived growth factor receptor beta (P09619 whole entry): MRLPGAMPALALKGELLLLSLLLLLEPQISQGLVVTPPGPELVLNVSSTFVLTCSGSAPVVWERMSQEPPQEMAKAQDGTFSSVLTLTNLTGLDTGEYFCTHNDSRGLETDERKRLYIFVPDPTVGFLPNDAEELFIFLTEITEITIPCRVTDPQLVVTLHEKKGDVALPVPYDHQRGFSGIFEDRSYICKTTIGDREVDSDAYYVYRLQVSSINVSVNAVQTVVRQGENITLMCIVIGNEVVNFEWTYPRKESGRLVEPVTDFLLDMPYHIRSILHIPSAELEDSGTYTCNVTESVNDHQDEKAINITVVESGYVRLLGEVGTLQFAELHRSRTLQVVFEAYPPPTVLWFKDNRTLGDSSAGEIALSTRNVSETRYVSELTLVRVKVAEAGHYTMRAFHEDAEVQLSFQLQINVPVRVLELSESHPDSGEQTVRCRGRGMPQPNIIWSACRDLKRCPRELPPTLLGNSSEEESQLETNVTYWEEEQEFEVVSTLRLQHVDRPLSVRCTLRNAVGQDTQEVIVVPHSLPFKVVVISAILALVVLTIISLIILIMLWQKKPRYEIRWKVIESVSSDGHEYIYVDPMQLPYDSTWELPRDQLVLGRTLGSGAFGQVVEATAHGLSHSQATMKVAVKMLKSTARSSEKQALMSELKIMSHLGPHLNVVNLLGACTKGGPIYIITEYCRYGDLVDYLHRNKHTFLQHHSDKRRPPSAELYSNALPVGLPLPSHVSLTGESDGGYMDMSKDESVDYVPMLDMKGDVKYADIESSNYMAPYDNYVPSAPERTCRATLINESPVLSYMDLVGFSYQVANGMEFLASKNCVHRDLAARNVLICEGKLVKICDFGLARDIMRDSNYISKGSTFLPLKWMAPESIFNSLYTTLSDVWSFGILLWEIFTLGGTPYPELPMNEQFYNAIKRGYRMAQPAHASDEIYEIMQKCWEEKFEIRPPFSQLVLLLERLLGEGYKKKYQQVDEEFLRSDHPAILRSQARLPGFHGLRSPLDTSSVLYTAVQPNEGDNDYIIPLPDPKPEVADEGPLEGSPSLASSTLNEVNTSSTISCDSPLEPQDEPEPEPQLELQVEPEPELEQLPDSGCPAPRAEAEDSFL
Data set [11] has as its system RAW264.7. Put plainly: Downregulation of VEGFA mRNA expression in mouse RAW264.7 cells after 48 hrs by qRT-PCR analysis relative to DMSO. It is filed as functional, cell-based. An outline of the steps:
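RAW264.7 macrophages were treated 48 h with compound at 0.08, 0.4 or 2.0 μM, or DMSO vehicle. Total RNA was extracted with TRIzol and transcripts were quantified by qRT-PCR using gene-specific primers. Run three times, each in triplicate.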

Data set [12] can be described thus: AUC (0 to infinity) in Sprague-Dawley rat at 5 mg/kg, iv measured up to 72 hrs by LC/MS analysis. The format is ADME, organism-based. Also on record: dose 5 mg/kg, time infinity, route intravenous. The settings on record: in vivo. An outline of the steps:
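Male Sprague-Dawley rats, 4–6 weeks old, acclimatised 1 week, were dosed iv at 5 mg/kg or by oral gavage at 25 mg/kg. Vehicle was 2% DMSO, 4% EtOH, 4% castor oil, 90% H2O. Blood was drawn by orbital sinus puncture from 2 min to 72 h into heparinized tubes. Plasma was assayed by LC/MS with propranolol as internal standard. Three animals per group.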

Data set [13] relates to RAW264.7. As to the kind of experiment: Antimigratory activity against mouse RAW264.7 cells assessed as inhibition of human LNCaP-MDV-CM mediated macrophage migration at 5 uM after 24 hrs by crystal violet staining based transwell assay relative to control. The format is functional. The settings on record: RAW264.7, 24 h. Put shortly: as §2

Chain of Proto-oncogene tyrosine-protein kinase receptor Ret (Homo sapiens) (P07949 whole entry, the tested form may be a part): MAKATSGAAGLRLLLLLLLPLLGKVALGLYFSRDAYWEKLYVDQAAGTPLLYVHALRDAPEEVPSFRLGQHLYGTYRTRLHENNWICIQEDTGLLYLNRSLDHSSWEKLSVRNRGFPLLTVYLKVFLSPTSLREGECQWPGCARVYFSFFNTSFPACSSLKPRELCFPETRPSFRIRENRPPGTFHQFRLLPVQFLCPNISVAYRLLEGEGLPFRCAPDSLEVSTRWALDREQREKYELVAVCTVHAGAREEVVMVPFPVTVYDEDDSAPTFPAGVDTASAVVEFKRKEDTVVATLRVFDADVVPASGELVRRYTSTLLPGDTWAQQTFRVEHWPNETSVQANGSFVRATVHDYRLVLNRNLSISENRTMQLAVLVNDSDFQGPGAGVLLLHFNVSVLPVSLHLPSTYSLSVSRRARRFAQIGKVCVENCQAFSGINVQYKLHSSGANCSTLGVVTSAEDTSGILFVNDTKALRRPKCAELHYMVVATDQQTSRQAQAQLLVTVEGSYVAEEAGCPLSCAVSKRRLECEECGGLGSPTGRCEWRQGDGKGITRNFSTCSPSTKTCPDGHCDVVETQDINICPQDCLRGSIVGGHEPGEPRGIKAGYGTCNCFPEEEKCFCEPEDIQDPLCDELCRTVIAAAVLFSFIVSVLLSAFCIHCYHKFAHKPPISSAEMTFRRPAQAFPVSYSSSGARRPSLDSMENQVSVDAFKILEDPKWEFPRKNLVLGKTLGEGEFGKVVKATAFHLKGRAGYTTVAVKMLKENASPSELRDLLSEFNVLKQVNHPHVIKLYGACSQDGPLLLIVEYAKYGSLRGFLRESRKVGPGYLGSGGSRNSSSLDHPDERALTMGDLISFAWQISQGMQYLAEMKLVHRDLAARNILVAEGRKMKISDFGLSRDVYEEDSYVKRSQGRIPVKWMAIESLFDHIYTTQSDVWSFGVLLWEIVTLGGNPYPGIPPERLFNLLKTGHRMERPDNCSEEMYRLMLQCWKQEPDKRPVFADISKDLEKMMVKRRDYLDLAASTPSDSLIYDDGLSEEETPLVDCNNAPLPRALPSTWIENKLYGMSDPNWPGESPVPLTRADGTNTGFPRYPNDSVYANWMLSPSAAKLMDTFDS
Chain of Mast/stem cell growth factor receptor Kit (P10721 whole entry, the tested form may be a part): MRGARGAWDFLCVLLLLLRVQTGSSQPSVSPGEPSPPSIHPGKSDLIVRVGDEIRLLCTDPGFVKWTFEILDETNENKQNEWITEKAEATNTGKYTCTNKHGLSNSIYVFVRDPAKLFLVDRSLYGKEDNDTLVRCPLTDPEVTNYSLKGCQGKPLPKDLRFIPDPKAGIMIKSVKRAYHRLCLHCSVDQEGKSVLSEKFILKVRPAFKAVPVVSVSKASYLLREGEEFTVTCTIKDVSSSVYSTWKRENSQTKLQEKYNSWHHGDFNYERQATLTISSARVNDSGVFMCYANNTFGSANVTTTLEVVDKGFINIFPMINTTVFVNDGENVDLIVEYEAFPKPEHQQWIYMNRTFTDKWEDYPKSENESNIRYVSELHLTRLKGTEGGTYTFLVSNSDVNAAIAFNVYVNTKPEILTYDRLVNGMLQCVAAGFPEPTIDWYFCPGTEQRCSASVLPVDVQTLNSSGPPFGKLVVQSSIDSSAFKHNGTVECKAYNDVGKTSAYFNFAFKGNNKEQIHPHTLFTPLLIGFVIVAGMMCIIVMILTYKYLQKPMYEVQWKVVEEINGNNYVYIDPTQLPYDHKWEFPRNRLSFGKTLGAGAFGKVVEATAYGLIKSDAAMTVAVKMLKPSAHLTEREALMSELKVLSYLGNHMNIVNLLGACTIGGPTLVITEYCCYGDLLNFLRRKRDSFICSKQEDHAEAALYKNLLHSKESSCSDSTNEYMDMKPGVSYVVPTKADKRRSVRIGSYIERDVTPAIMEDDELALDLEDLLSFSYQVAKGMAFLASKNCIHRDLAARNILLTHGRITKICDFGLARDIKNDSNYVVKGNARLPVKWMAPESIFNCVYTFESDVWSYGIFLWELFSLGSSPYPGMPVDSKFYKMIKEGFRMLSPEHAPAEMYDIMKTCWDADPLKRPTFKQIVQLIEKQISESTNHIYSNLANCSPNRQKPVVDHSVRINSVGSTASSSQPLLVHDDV
Chain of Ephrin type-A receptor 1 (Homo sapiens) (P21709 whole entry, the tested form may be a part): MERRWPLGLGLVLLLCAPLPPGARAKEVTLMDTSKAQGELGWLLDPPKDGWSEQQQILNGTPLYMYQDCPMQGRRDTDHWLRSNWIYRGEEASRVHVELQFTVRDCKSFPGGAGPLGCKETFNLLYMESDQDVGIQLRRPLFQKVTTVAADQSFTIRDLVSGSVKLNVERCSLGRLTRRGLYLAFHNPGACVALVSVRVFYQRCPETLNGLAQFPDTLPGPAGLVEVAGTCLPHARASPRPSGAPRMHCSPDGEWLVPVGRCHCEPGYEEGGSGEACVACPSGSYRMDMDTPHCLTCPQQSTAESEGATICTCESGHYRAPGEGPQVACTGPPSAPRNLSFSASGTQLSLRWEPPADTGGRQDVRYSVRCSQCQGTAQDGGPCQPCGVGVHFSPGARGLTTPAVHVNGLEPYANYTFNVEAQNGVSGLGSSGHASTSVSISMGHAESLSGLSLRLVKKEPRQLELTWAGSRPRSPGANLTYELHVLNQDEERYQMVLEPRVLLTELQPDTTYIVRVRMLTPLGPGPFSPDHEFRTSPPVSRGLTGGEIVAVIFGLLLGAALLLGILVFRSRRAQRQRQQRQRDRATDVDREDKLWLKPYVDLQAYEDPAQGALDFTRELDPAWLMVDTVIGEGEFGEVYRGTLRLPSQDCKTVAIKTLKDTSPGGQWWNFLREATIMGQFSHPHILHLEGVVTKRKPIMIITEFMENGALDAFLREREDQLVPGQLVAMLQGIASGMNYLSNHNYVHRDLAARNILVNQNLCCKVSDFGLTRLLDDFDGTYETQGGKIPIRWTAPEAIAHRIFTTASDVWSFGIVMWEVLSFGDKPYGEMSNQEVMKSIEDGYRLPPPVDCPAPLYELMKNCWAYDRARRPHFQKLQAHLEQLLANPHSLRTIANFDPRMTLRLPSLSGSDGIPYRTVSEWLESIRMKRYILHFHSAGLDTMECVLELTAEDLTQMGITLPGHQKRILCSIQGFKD

Broadly, the inhibition is the drop in the measured response relative to a control, in per cent. The term IC50 denotes the concentration that gives 50% inhibition. The AUC(0-inf) is total exposure, with the tail of the curve extrapolated. A lower AUC(0-inf) goes with low exposure. In the case of `CCC(=O)N1CC[C@H](N2C(=O)N(c3cc(OC)ccc3Cl)Cc3cnc(Nc4ccc(N5CCN(C6COC6)CC5)c(C)c4)nc32)C1`, the inhibition at 0.08 µM in the data set with RAW264.7 [1] was found to be 70%. Moreover, the results for the inhibition entry in data set [2], in data set [5] and in [8] were “Dose-dependent effect”, > 90% and > 90%, respectively. The IC50 amounted to 27 nM in [3], 30 nM in data set [4] and 106 nM in [10]. Also, in the data set on RAW264.7 [6], the inhibition at 1.25 µM worked out at 52.7%. Besides, the inhibition at 0.625 µM in the data set on RAW264.7 [7] amounted to 44.5%. Also, in the data set with RAW264.7 [9], the inhibition at 2 µM stood at 94.6%. Further, the Activity result in the data set on RAW264.7 [11] is “Dose-dependent effect”. In data set [12], this compound came in with an AUC(0-inf) of 2910 ng·h/mL. The inhibition at 5 µM in the data set on RAW264.7 [13] is 90.7%.
